Test results taken from publication PMC11316633 (European journal of medicinal chemistry, 2024).

Experiments:
CDK7 [1] = target: T1, CDK7 (Homo sapiens, UniProt P50613); test: Immunoblot analysis of CDK7 degradation in Jurkat cells; format: cell-based
Outline: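 Jurkat cells received test compound at 0.1 or 1 μM for 16 h, 0.1 μM for 0.5–24 h, or a concentration series for 6 h. Other arms were pretreated 2 h with MG132, MLN-4924, parent CDK7 inhibitor or VHL ligand, or used VHL-knockout Jurkat (6 h). Blots: RIPA lysis, 4–20% SDS-PAGE, nitrocellulose, anti-CDK7 1:1000, β-actin 1:5000, IRDye secondaries. Mean ± SEM of three biological replicates.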

CDK7 [2] = target: T1, CDK7; test: Immunoblot analysis of CDK7 degradation in different cell lines; format: cell-based; settings: 6 h
Outline: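 Cell lines grown in RPMI 1640/10% FBS were exposed to test compound for 6 h. Lysis was in ice-cold RIPA (pH 7.4) with protease/phosphatase inhibitors, with BCA-equalised loading. Proteins were run on 4–20% SDS-PAGE and transferred to nitrocellulose. Blots were probed overnight at 4 °C with anti-CDK7 1:1000 and β-actin 1:5000, then with IRDye secondaries for 1 h at room temperature, and scanned by infrared imaging.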

[3] = system: CDK1, 2, 4, 5, 6, 8 and 9; test: Western blotting analysis of other CDKs in Jurkat cells; format: cell-based, human; settings: 0.1 to 0.5 μM, 6 hours
Outline: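 Jurkat cells were exposed to test compound at 0.1–0.5 μM for 6 h. Lysis was in ice-cold RIPA (pH 7.4) with protease and phosphatase inhibitors, with BCA protein quantitation. Samples were boiled 10 min at 95 °C, run on 4–20% SDS-PAGE, and transferred to nitrocellulose. Primary antibodies were applied overnight at 4 °C, then IRDye secondaries for 1 h at room temperature, with infrared detection.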

OVCAR3 cells proteome = test: Multiplexed quantitative mass-spectrometry-based proteomics in OVCAR3 cells; format: cell-based, human; settings: OVCAR3, 0.1 μM, 6 h
Outline: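 OVCAR3 cells in triplicate plates adhered 24 h, then received 0.1 μM test compound or DMSO for 6 h. Lysis was in 2% SDS buffer, followed by 5 mM DTT (37 °C, 1 h) and 15 mM iodoacetamide. Lys-C then trypsin (each 1:75) digested the samples. 150 μg per sample was TMT18-labelled, fractionated at pH 8, and quantified by SPS-MS3 on an Orbitrap. Target-decoy SEQUEST search; peptides with TMT sum >200 and isolation specificity >0.7 kept.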

MAT1 = test: Western blotting analysis of MAT1 in OVCAR3 and Jurkat cells; format: cell-based; settings: Western blot, 6 h
Outline: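 OVCAR3 and Jurkat cells were exposed to test compound for 6 h. RIPA lysates were BCA-equalised, resolved on 4–20% SDS-PAGE, and transferred to nitrocellulose. Blots were probed overnight at 4 °C for MAT1, Cyclin H and CDK7 (each 1:1000) plus β-actin (1:5000), then with IRDye secondaries for 1 h at room temperature, and imaged by infrared scanning.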

LONRF2 = test: Western blot of LONRF2; format: cell-based; settings: 0.1 to 5 μM
Outline: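 Immunoblot with anti-LONRF2 1:1000 overnight at 4 °C and β-actin 1:5000 as loading control. RIPA lysates with protease/phosphatase inhibitors were BCA-equalised, run on 4–20% SDS-PAGE, and transferred to nitrocellulose. IRDye secondaries were applied for 1 h at room temperature, followed by infrared scanning.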

OVCAR3 cells = test: CellTiter-Glo proliferation assay, OVCAR3; format: cell-based; settings: OVCAR3, 72h
Outline: (§1)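 Cells were grown in RPMI 1640 with 10% heat-inactivated FBS and penicillin/streptomycin at 37 °C and 5% CO2, and tested mycoplasma-negative. They were seeded at 10^4/ml and treated in triplicate. Compounds were dispensed by robot from 10 mM or 1 mM stocks, with DMSO equalised across wells. A non-degrading analogue and the parent inhibitor served as controls. After 72 h, CellTiter-Glo was added for 10–15 min at room temperature and luminescence was read.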

[4] = Mouse pharmacokinetic study; format: in vivo, mice
[5] = Tolerability during mouse PK study; format: in vivo; settings: mice
CDK7/Cyclin H/MNAT1 = CDK7/Cyclin H/MNAT1 (Homo sapiens, UniProt P50613); test: Adapta Eu kinase assay; format: biochemical
Chain of CDK7/Cyclin H/MNAT1 (P50613 whole entry): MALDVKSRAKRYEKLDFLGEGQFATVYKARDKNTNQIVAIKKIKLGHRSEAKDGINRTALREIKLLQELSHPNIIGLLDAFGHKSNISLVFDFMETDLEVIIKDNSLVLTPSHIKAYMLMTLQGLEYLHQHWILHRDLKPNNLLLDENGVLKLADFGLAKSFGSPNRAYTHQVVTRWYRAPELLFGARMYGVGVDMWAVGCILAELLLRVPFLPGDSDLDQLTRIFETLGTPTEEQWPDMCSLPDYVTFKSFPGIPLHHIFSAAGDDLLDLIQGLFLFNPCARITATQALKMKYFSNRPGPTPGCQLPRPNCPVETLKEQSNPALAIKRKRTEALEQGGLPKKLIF
Chain of CDK7/Cyclin H/MNAT1 (P51946 whole entry partner): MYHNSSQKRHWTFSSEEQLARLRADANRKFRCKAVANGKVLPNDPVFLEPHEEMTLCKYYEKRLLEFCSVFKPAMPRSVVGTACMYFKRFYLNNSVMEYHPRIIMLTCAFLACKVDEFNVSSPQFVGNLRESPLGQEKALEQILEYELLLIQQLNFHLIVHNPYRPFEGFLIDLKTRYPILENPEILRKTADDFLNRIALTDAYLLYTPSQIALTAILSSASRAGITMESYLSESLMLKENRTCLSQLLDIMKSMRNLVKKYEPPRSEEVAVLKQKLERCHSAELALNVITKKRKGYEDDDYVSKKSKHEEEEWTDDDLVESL
Chain of CDK7/Cyclin H/MNAT1 (P51948 whole entry partner): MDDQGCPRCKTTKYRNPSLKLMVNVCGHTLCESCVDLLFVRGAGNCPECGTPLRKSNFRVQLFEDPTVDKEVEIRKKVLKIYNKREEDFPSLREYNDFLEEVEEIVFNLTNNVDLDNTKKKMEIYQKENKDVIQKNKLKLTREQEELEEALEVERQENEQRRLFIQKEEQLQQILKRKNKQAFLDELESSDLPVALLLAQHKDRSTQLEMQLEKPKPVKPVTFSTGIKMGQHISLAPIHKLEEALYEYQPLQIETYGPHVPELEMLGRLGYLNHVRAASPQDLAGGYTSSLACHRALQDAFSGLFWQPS
Outline: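 CDK7/Cyclin H/MNAT1 complex tested by an outside contract service in Adapta Eu format, with ATP at its Km concentration.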

Jurkat cells = test: CellTiter-Glo proliferation assay, Jurkat; format: cell-based, human; settings: 72h
Outline: as §1

SUDHL5 cells = test: CellTiter-Glo proliferation assay, SUDHL5; format: cell-based; settings: SUDHL5, 72h
Outline: as §1

Molt4 cells = test: CellTiter-Glo proliferation assay, Molt4; format: cell-based; settings: Molt4, 72h
Outline: as §1

A549 cells = test: CellTiter-Glo proliferation assay, A549; format: cell-based; settings: A549, 72h
Outline: as §1

[6] = Jurkat cells, 0.1 μM or 1 μM, 16 h, Western blot

T1 sequence (P50613 2-346 limits assumed): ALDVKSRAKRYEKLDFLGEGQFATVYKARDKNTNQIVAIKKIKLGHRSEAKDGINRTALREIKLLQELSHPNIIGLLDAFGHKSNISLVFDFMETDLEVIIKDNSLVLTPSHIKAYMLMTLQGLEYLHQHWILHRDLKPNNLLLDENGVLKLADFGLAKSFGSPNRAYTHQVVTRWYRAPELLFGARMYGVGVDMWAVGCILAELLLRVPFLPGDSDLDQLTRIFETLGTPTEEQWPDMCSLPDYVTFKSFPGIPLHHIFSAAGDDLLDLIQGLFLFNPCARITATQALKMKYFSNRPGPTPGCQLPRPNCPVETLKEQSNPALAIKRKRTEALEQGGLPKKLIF
T1 sequence (P51946 whole entry partner): as the sequence (P51946 whole entry partner) above
T1 sequence (P51948 whole entry partner): as the sequence (P51948 whole entry partner) above

For Cc1ncsc1-c1ccc([C@H](C)NC(=O)[C@@H]2C[C@@H](O)CN2C(=O)[C@@H](NC(=O)CCCC#Cc2ccc(C(=O)Nc3n[nH]c4c3CN(C(=O)N[C@H](CN(C)C)c3ccccc3)C4(C)C)cc2)C(C)(C)C)cc1 [Compound 17, N-((S)-2-(dimethylamino)-1-phenylethyl)-3-(4-(6-(((S)-1-((2S,4R)-4-hydroxy-2-(((S)-1-(4-(4-methylthiazol-5-yl)phenyl)ethyl)carbamoyl)pyrrolidin-1-yl)-3,3-dimethyl-1-oxobutan-2-yl)amino)-6-oxohex-1-yn-1-yl)benzamido)-6,6-dimethyl-4,6-dihydropyrrolo[3,4-c]pyrazole-5(1H)-carboxamide], the “CDK7 degradation (in words)” value (CDK7 [1]; [6]) was “most effective degrader for CDK7”, the “reduction in CDK7 protein” value (CDK7 [1]; [6]) was “up to 95%” and the “time at which degradation of CDK7 was observable” value (CDK7 [1]; Jurkat cells, 0.1 μM, time course up to 24 hours) was at most 0.5 h. The “CDK7 degradation after pretreatment with MG132 or MLN-4924” value (CDK7 [1]; Jurkat cells, 2 h pretreatment, then 17 for 6 h) was “rescued CDK7 degradation”, the hook effect (CDK7 [1]; Jurkat cells, 6 h, up to 5 μM) was “no hook effect was observed” and the “CDK7 degradation, concentration dependence” value (CDK7 [1]; Jurkat cells, different concentrations, 6 h) was “efficiently induced CDK7 degradation in a dose-dependent manner”. The “CDK7 degradation in cells lacking VHL” value (CDK7 [1]; VHL-knockout Jurkat cells vs wild-type, 6 h) was “completely abrogated”, the CDK7 degradation (CDK7 [2]; A549 lung adenocarcinoma cell line) was “Robust degradation” and the CDK7 degradation (CDK7 [2]; Molt4 T lymphoblast cell line) was “Robust degradation”. The CDK7 degradation (CDK7 [2]; OVCAR3 ovarian adenocarcinoma cell line) was “Robust degradation”, the CDK7 degradation (CDK7 [2]; SUDHL5 B-cell lymphoma cell line) was “Robust degradation” and the “protein levels of other CDK family members” value [3] was “barely affected the protein levels”. The “CDK7 abundance (proteomics)” value (OVCAR3 cells proteome) was “significantly downregulated”, the “Cyclin H abundance (proteomics)” value (OVCAR3 cells proteome) was “significantly downregulated” and the “number of significantly changed proteins” value (OVCAR3 cells proteome; 6538 proteins identified, 1.75-fold cutoff, p-value < 0.001, vs DMSO) was “only three significantly changed proteins were identified”. For the same compound, the MAT1 protein level (MAT1) was “dose-dependent downregulation”, the LONRF2 degradation (LONRF2) was “did not observed LONRF2 degradation” and the “antiproliferative effect (in words)” value (OVCAR3 cells) was “efficacies comparable to its parental compound YKL-5–167”. For the same compound, the concentration at 6 h ([4]; male, CD1, mouse, plasma, ip, 10 mg/kg) was 1490 nM, the clearance ([4]; mice, IV 3 mg/kg and IP 10 mg/kg) was “low clearance” and the maximum plasma concentration ([4]; mice, single IP injection, 10 mg/kg) was 3.39 µM. The clinical signs ([5]; during the PK study) was “no clinical signs were observed” and the tolerability ([5]; single dose IV 3 mg/kg or IP 10 mg/kg) was “well tolerated”.

For Cc1ncsc1-c1ccc([C@H](C)NC(=O)[C@@H]2C[C@H](O)CN2C(=O)[C@@H](NC(=O)CCCC#Cc2ccc(C(=O)Nc3n[nH]c4c3CN(C(=O)N[C@H](CN(C)C)c3ccccc3)C4(C)C)cc2)C(C)(C)C)cc1 [Compound 17-Neg, N-((S)-2-(dimethylamino)-1-phenylethyl)-3-(4-(6-(((S)-1-((2S,4S)-4-hydroxy-2-(((S)-1-(4-(4-methylthiazol-5-yl)phenyl)ethyl)carbamoyl)pyrrolidin-1-yl)-3,3-dimethyl-1-oxobutan-2-yl)amino)-6-oxohex-1-yn-1-yl)benzamido)-6,6-dimethyl-4,6-dihydropyrrolo[3,4-c]pyrazole-5(1H)-carboxamide], the IC50 (CDK7/Cyclin H/MNAT1) was 21.1 nM, the “level of CDK7 protein” value (CDK7 [1]; Jurkat cells, 6 h, negative control) was “fails to reduce the level of CDK7 protein” and the “anti-proliferative effect (in words)” value (Jurkat cells) was “much weaker anti-proliferative effect”. For the same compound, the “antiproliferative effect (in words)” value (SUDHL5 cells) was “much weaker antiproliferative effect”, the “antiproliferative effect (in words)” value (Molt4 cells) was “much weaker antiproliferative effect” and the “antiproliferative effect (in words)” value (A549 cells) was “much weaker antiproliferative effect”. For the same compound, the “antiproliferative effect (in words)” value (OVCAR3 cells) was “much weaker antiproliferative effect”.
